Assay outcomes (PubChem)
Rows were chosen to be rich in hits. Some 1.7% of all compounds tested hit in one or more screens of this group.
SUMO1-SIM PPI: alters human SUMO1 binding to SIM partners; actives 0.33% (n = 360,000); SUMO1 binding to a labelled peptide, TR-FRET, 1 h; inhibition, % at 20 µM; AID 602429; in the data active = inhibition above about 37%
Target sequence (P63165 whole entry, looked up): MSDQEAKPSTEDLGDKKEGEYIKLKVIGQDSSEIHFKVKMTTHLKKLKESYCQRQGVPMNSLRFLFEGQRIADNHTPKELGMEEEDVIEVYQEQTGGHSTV
DNMT1 block: inhibitors of human DNMT1. actives 0.83% (n = 360,000). DNMT1 molecular beacon, Hinp1I cleavage, fluorescence. inhibition (reported as % activation of signal), % at 10 µM. AID 588458; in the data active = inhibition above about 50%
LMPTP block: LMPTP (human) inhibition; recombinant LMPTP-A, OMFP fluorogenic substrate, fluorescence intensity; P24666; inhibition, % at 20 µM; actives 0.22% (n = 360,000); AID 651560;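 active = compounds that cut the enzyme signal by at least half of the control window in the single-dose screen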
Target sequence (P24666 whole entry, looked up): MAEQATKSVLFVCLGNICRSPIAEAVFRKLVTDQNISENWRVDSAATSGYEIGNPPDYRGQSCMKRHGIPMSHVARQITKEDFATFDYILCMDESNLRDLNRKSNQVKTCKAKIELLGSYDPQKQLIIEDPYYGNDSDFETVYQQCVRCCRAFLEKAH
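Material: LMPTP-A; amount: 0.625 nM enzyme; doses: single 20 µM dose; times: reaction 50 min, room temperature, dark; technique: fluorescence intensity of OMFP turnover product; benchmarks: no-enzyme and uninhibited controls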
Scp1 inh: Scp-1 (human) phosphatase inhibition; Q9GZU7; Recombinant Scp1, phosphopeptide, malachite green phosphate absorbance; inhibition, % at 20 µM; actives 0.88% (n = 340,000);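 active = inhibition above about 50% at 20 µM, limit read from the data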
Target sequence (Q9GZU7 76-261 limits assumed): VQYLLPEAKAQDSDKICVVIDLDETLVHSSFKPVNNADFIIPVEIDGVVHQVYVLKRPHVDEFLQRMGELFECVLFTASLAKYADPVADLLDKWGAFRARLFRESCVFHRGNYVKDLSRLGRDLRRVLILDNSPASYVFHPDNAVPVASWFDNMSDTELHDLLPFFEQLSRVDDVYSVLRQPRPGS
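System: truncated SCP-1 phosphatase (76-261aa); medium: Tris acetate buffer pH 5.5 with MgCl2 and Tween-20; incubation: 45 min room-temperature reaction, 5 min colour, 30 min stabiliser; compound: single 20 µM dose, 1% DMSO; reagent: Phosphorylated 17-residue peptide substrate; read-out: % inhibition at 20 µM; technique: colorimetric free-phosphate detection, absorbance 630 nm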
STEP block: STEP (human) phosphatase inhibition | inhibition, % at 20 µM | P54829 | recombinant STEP, OMFP fluorogenic substrate, fluorescence | actives 0.25% (n = 360,000);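 active = inhibition at 20 µM, scaled per plate between control wells, above about 37%, limit read from the data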
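material = STEP tyrosine phosphatase | reagent = fluorogenic phosphatase substrate OMFP at 25 µM final | doses = single compound dose of 20 µM, 1% DMSO final | schedule = 20 min reaction, room temperature, in the dark | measured by = fluorescence, 480/540 nm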
Of the large screens only hits and unclear results are named; the others gave an inactive call.

CN1C(=O)S/C(=C/c2ccc(OCc3cccc(C(=O)O)c3)cc2)C1=O	Scp1 inh 51.6
O=C(C1COc2ccccc2O1)N1CCCC1 (stereo not drawn)	none
COc1ccc(Cl)cc1Nc1nc(-c2sc(NC(=O)CC(C)C)nc2C)cs1	SUMO1-SIM PPI 55
O=C(Oc1ccc([N+](=O)[O-])cc1)C1CC(=O)N(c2ccc3c(c2)OCCO3)C1 (stereo not drawn)	Scp1 inh 69
O=S(=O)(c1ccsc1)N1CC=C(c2ccccc2)CC1	none
CN(C)CCN(C(=O)C1CCN(S(=O)(=O)c2cccs2)CC1)c1nc2ccccc2s1	none
CN(C)c1ccc(CNc2ccccn2)cc1	none
O=C(O)c1c(-c2ccccc2)cnc2ccccc12	none (no result: Scp1 inh)
CCC(C(=O)OCC(=O)Nc1ccc2[nH]c(=O)[nH]c2c1)c1ccccc1 (stereo not drawn)	SUMO1-SIM PPI 43
CC(=O)Oc1ccc(-c2cc3c(OC(C)=O)cc(OC(C)=O)cc3oc2=O)cc1	none
CC(C)C(c1nnnn1CCc1ccccc1)N1CCSCC1 (stereo not drawn)	none
CN(C)c1ccc(/C=N/NC(=O)c2nnn(-c3nonc3N)c2COc2ccc(F)cc2)cc1	LMPTP block 51.0
COc1ccc(N2C(c3ccsc3)=Cc3cc4c(cc3C2c2c[nH]c3ccccc23)OCO4)cc1 (stereo not drawn)	none (no result: DNMT1 block, Scp1 inh, STEP block)
Cc1noc(C)c1S(=O)(=O)Nc1ccc2c(c1)C(=O)N([C@H](C)CO)C[C@H](C)[C@@H](CN(C)C(=O)NC(C)C)O2	Scp1 inh 85
CC[C@H](C)[C@H]1CNC(=S)N1CC1CCN(CCC23CC4CC(CC(C4)C2)C3)CC1	none
O=C1C(=Cc2cn(-c3ccccc3)nc2-c2ccc(OCc3ccccc3F)cc2)SC(=S)N1CCS(=O)(=O)O	SUMO1-SIM PPI 88, LMPTP block 89 (no result: Scp1 inh)
O=C(Cn1cnc(S(=O)(=O)N2CCCC2)c1)Nc1ccc(OC(F)(F)F)cc1	none
COc1ccc(CNC(=O)Cn2ccc(NC(=O)OCc3ccccc3)nc2=O)cc1	none
COc1cc(/C=C2/C(C)=C(C#N)c3nc(N)c(C#N)c(C)c32)ccc1OCC(=O)O	none (no result: SUMO1-SIM PPI, DNMT1 block, LMPTP block, STEP block)
Cc1nc(C(N)=O)nc2ccccc12	none
COc1ccc(CCN(C)C(=O)c2c(C)noc2C)cc1OC	none
Cc1ccc(C(=O)c2ccccc2C(=O)OCC(=O)NC(=O)NC(C)(C)C)cc1	SUMO1-SIM PPI 45
CC(=O)Oc1ccc(C(=O)N2c3ccccc3NC(=O)C2C)cc1 (stereo not drawn)	none
CSc1ccccc1NC(=O)c1cc2c(=O)n3ccccc3nc2s1	none
O=C(Cn1cnc2sc(-c3ccccc3)cc2c1=O)NCc1ccco1	Scp1 inh 71
c1ccc(CN2CCC(Nc3nc(-c4ccccc4)nc4ccccc34)CC2)cc1	LMPTP block 80
C#CCOc1nc(Nc2cccc([N+](=O)[O-])c2)nc(OCC#C)n1	SUMO1-SIM PPI 46.1
Cc1c(CC(=O)N[C@@H](CCCNC(N)=O)C(=O)O)c(=O)oc2cc3oc4c(c3cc12)CCCC4	none (no result: Scp1 inh)
CN(C)CCN(C)C1CN(Cc2ccccc2)S(=O)(=O)C1 (stereo not drawn)	none (no result: Scp1 inh)
COc1cccc(-c2cc(C(=O)NC3CC3)c3ccccc3n2)c1	none
CN(Cc1ccc(-n2cccn2)cc1)Cc1nc(-c2cnccn2)no1	none
Cc1ccc(NC(=O)CN(C)S(=O)(=O)c2ccc3c(c2)n(C)c(=O)c(=O)n3C)c(C)c1	none
CC1=NOC(=O)/C1=C\c1ccc(-c2ccc(Br)cc2)o1	DNMT1 block 61.3
Cc1cccc(C)c1NC(=O)CN(C)C(=O)c1ccc(N2C(=O)CCC2=O)cc1	none
N#Cc1c(SCC(=O)Nc2nc3ccccc3s2)sc2c(O)cc(=O)[nH]c12	DNMT1 block 91, LMPTP block 64, Scp1 inh 61
CN(CCCC(=O)O)c1ccc(N=Nc2ccc([N+](=O)[O-])cc2)cc1	LMPTP block 77, Scp1 inh 110, STEP block 99
Cc1ccc(/C=C2/SC(=Nc3ccc(F)cc3)NC2=O)s1	none
COc1ccc(NS(=O)(=O)c2ccc(C(=O)NCC3(N4CCOCC4)CCCCC3)cc2)cc1	SUMO1-SIM PPI 40
COc1ccc2nc(NC(=O)c3ccc4ncsc4c3)sc2c1	SUMO1-SIM PPI 43
Cc1ccc(C2CC(=O)N3CN(c4ccc(Br)cc4)CSC3=C2C#N)o1 (stereo not drawn)	DNMT1 block 101
Nc1nonc1-n1nnc(C(=O)N/N=C/c2cc(Cl)ccc2O)c1CN1CCCCCC1	DNMT1 block 50.0 (no result: Scp1 inh)
O=C(Nc1ccc2oc(-c3cccnc3)nc2c1)c1ccc(Br)o1	SUMO1-SIM PPI 38
c1ccc(-c2cc(NCCN3CCCCC3)c3ccccc3n2)cc1	LMPTP block 90
O=C1NC[C@@H](Cc2ccc(O)cc2)N(CCc2cc(C(F)(F)F)cc(C(F)(F)F)c2)C1=O	SUMO1-SIM PPI 67 (no result: DNMT1 block, Scp1 inh, STEP block)
O=C(COc1ccccc1Cl)Nc1cc(NC(=O)COc2ccccc2Cl)cc(C(=O)O)c1	Scp1 inh 73.4
COc1cc(NC(=O)C2CCC(CNc3c(N4CCCCC4)c(=O)c3=O)CC2)cc(OC)c1 (stereo not drawn)	DNMT1 block 52
N#CC1(NC(=O)CSc2nnc(-c3ccccc3F)n2N)CCCCC1	none
CC1=CC(C)[C@@H]2COC(c3ccc(O)cc3)[C@H]1C2C (stereo partly drawn)	none
NC(=O)c1c(NC(=O)Cn2nc(C(=O)O)c3ccccc3c2=O)sc2c1CCC2	SUMO1-SIM PPI 66
CCCCNC(=O)c1ccc(CS(=O)(=O)c2cccc(C(F)(F)F)c2)o1	none
COc1cc(/C=C/C(C)=NNc2ccccc2)ccc1O	none
Cc1cc(N2CCN(C(=O)Nc3ccccc3C#N)CC2)c2ccccc2n1	LMPTP block 51.1
COCCCNC(=O)CCN1N=C(c2ccccc2)CCC1=O	none
CCCN(c1ccc(OCC)cc1)S(=O)(=O)c1ccc2c(c1)NC(=O)CO2	none
COc1ccc(C2NC(=O)NC3=C2CCc2ccccc23)cc1 (stereo not drawn)	DNMT1 block 78.7
CC(C)=C1CCC(C)CC1=NNC(N)=S (stereo not drawn)	Scp1 inh 56
Cc1ccc(CNC(=O)c2cc3c(=O)n4ccccc4nc3n(Cc3ccco3)c2=N)cc1	none
